Results as given in ChEMBL document CHEMBL2429861, “Chemopreventive and antioxidant activity of 6-substituted imidazo[2,1-b]thiazoles” (Eur J Med Chem, 2013).
pIC50: −log10 of the molar value.

Columns and labels:
[1] = Inhibition of TNFalpha-induced nuclear factor-kappa-B activation in human HEK293 cells at by luciferase reporter gene assay; format: cell-based
Method in brief: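 Stably transfected 293/NFkB-Luc cells seeded at 20 × 10^3 per well in DMEM with 10% FBS, penicillin/streptomycin and 2 mM L-glutamine for 48 h. Medium was then replaced and cells were given compounds in DMSO plus TNF-α 2 ng/mL (0.14 nM) for 6 h. Cells were lysed and luciferase luminescence read; IC50 is the concentration halving TNF-α-activated activity; […]. Mean ± SD of two experiments in duplicate.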

[2] = Antioxidant activity assessed as trolox equivalents of ABTS radical scavenging activity at pH 7.4 by spectrophotometry; format: functional
Method in brief: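 TEAC run at pH 7.4; activity reported as mM equivalents of Trolox.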

[3] = molecular target: T1, Nitric oxide synthase, inducible (Mus musculus) (UniProt P29477); experiment: Inhibition of iNOS-mediated NO production in mouse RAW264.7 cells at 50 uM by Griess assay; format: cell-based
T1 sequence (whole entry): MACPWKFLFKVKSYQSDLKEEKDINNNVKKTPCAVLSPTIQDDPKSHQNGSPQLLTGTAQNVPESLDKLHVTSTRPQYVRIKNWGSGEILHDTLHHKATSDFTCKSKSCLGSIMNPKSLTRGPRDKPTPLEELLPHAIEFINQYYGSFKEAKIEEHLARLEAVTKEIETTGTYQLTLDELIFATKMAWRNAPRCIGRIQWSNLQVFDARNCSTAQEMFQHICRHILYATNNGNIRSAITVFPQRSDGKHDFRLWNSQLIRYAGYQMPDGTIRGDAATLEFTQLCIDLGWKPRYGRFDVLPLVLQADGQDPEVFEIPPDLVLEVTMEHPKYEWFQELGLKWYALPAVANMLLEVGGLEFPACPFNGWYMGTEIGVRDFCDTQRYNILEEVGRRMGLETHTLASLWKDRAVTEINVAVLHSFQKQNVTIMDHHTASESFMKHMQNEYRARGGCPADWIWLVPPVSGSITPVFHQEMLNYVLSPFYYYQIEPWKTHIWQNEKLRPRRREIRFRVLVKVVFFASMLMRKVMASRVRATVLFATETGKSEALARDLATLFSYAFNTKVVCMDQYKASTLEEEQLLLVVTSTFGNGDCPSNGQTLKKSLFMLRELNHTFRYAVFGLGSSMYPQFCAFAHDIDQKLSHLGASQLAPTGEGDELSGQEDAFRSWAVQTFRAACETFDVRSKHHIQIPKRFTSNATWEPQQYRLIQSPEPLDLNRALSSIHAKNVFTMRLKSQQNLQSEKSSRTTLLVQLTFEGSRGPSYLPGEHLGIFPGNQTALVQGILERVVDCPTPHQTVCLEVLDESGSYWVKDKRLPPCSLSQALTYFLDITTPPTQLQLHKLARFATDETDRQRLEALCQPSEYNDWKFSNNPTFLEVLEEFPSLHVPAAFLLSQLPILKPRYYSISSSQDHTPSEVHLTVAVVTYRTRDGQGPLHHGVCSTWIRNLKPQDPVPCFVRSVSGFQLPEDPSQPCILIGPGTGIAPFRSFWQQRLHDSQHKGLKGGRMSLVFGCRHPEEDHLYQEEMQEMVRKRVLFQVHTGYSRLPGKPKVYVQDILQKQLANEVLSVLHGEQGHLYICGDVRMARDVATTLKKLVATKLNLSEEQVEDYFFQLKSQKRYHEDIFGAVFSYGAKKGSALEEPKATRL

[4] = molecular target: T1, Nitric oxide synthase, inducible (Mus musculus); experiment: (§1) Inhibition of iNOS-mediated NO production in mouse RAW264.7 cells by Griess assay; format: cell-based
Method in brief: (§2)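 RAW 264.7 cells, 1×10^5 per well, held 24 h at 37 °C under 5% CO2. Nitrite in the medium was measured with Griess reagent (sulfanilamide/N-(1-naphthyl)ethylenediamine in H3PO4) at 540 nm against a sodium nitrite standard curve.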

[5] = molecular target: T2, Nitric oxide synthase, inducible (Mus musculus, UniProt P29477); experiment: as §1; format: cell-based; method in brief: as §2
T2 sequence (P29477 whole entry): T1 sequence (whole entry)

[6] = molecular target: NAD(P)H dehydrogenase [quinone] 1 (Mus musculus) (UniProt Q64669); experiment: Induction of quinone reductase-1 activity in mouse Hepa-1c1c7 cells expressing TAOc1BPrcI mutant assessed as induction ratio at 50 uM by MTT assay relative to DMSO control; format: cell-based
NAD(P)H dehydrogenase [quinone] 1 (Mus musculus), sequence (Q64669 whole entry): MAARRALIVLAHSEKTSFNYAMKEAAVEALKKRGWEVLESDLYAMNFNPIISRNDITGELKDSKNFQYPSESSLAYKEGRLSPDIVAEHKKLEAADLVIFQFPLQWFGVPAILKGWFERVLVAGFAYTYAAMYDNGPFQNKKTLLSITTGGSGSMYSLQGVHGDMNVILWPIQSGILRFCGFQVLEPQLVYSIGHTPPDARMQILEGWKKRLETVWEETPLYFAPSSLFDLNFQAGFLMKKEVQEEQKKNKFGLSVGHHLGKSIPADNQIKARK

[7] = test system: HEK293; experiment: Cytotoxicity against human HEK293 cells assessed as reduction in cell survival; format: cell-based
Method in brief: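 Same 293/NFkB-Luc cells under the NFkB assay conditions; cytotoxic IC50 taken as the concentration giving 50% cell survival.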

[8] = molecular target: NAD(P)H dehydrogenase [quinone] 1 (Mus musculus) (UniProt Q64669); experiment: Induction of quinone reductase-1 activity in mouse Hepa-1c1c7 cells expressing BPrc1 mutant assessed as induction ratio at 50 uM by MTT assay relative to DMSO control; format: cell-based
[9] = test system: Radical scavenging activity; experiment: Antioxidant activity in non-aqueous medium assessed as trolox equivalents of DPPH radical scavenging activity by spectrophotometry; format: functional
Method in brief: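 DPPH radical decolorization by hydrogen-donating scavengers in MeOH or EtOH. Some values could not be determined where the compound's solution colour resembled the DPPH reagent, or where % inhibition versus concentration was not linear.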

[10] = test system: HEK293; experiment: Inhibition of TNFalpha-induced nuclear factor-kappa-B activation in human HEK293 cells at 50 uM by luciferase reporter gene assay; format: cell-based
[11] = Cytotoxicity against human HEK293 cells assessed as cell survival at 50 uM; format: cell-based; conditions: read-out: Survival
[12] = Relative antioxidant activity assessed as resorcinol equivalents of hydroperoxyl scavenging activity at acidic pH by BR oscillating reaction method; format: ADME
Method in brief: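 Briggs–Rauscher oscillating reaction: hydrogen peroxide, acidic iodate, malonic acid and Mn(II) catalyst at about pH 2, with hydroperoxyl radicals as the key intermediates.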

[13] = test system: Liver microsomes; experiment: Drug metabolism in human liver microsomes assessed as monooxygenated metabolite after 1.9 mins by UHPLC-MS/MS analysis; format: ADME, Microsome; conditions: 114 s
Method in brief: (§3)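 Microsomal incubations as for stability (1 mg/mL human liver microsomes, NADPH, 37 °C). Metabolites analysed by UHPLC-MS/MS with a 4.5 min gradient at 0.2 mL/min, recording product ion scans over m/z 100–300.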

[14] = molecular target: NAD(P)H dehydrogenase [quinone] 1 (Mus musculus) (UniProt Q64669); experiment: Induction of quinone reductase-1 activity in mouse Hepa-1c1c7 cells assessed as concentration required to double induction activity by MTT assay; format: cell-based
Method in brief: (§4)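 Hepa 1c1c7 murine hepatoma cells incubated with compounds at […]. Cells were permeabilized with digitonin and QR1 activity measured by MTT reduction to formazan at 595 nm, with a parallel crystal violet protein assay. IR is specific activity versus DMSO control; CD is the concentration doubling activity, determined only where IR >2. Two independent experiments in triplicate.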

[15] = Cytotoxicity against mouse RAW264.7 cells assessed as cell survival at 50 uM after 15 mins by SRB assay; format: cell-based; conditions: read-out: Survival
Method in brief: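 RAW 264.7 cells were seeded at 1×10^5 per well and held 24 h at 37 °C in 5% CO2. They were then pretreated 15 min with serially diluted compound, followed by LPS (or no LPS) for a further 20 h. Medium was taken for the Griess assay, and cells were fixed with 10% TCA and stained with 0.4% SRB in 1% acetic acid. Bound dye was dissolved in 10 mM Tris and read at 515 nm. Survival is relative to LPS-treated control; two experiments in duplicate.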

[16] = molecular target: T3, Aromatase (Homo sapiens, UniProt P11511); experiment: Inhibition of aromatase (unknown origin) using dibenzylfluorscein as substrate incubated with NADP+ for 10 mins prior to substrate addition measured after 30 mins by fluorescence assay
T3 sequence (P11511 whole entry): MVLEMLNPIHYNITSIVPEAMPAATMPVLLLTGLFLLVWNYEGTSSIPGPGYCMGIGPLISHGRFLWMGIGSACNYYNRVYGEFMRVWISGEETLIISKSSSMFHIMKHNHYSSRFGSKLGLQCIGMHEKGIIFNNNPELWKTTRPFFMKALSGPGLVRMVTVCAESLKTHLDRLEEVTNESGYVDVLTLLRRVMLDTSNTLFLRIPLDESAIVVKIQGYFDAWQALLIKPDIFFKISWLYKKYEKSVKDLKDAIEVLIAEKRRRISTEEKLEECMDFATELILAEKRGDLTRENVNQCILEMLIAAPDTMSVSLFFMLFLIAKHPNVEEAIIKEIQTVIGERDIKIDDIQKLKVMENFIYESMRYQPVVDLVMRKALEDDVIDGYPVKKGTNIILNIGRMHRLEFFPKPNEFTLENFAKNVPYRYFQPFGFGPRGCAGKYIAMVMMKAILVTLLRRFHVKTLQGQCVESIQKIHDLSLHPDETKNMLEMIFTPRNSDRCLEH

[17] = molecular target: T3, Aromatase; experiment: Inhibition of aromatase (unknown origin) using dibenzylfluorscein as substrate incubated with NADP+ for 10 mins prior to substrate addition at 50 uM measured after 30 mins by fluorescence assay; conditions: 0.5 h
Method in brief: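 Compounds preincubated 10 min at 37 °C with an NADPH-regenerating system (2.6 mM NADP+, 7.6 mM glucose 6-phosphate, 0.8 U/mL G6PDH, 13.9 mM MgCl2, 1 mg/mL albumin; 50 mM K phosphate, pH 7.4). CYP19 enzyme with […] was added for 30 min at 37 °C. The reaction was stopped with 2 N NaOH and held 24 h at 37 °C, then fluorescence read at ex 485/em 530 nm.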

[18] = Half life in human liver microsomes at 1 uM after 1 to 60 mins by UHPLC-MS/MS analysis; format: ADME, Microsome
[19] = test system: RAW264.7; experiment: Cytotoxicity against mouse RAW264.7 cells assessed as cell survival after 20 hrs by SRB assay; conditions: for inhibition (INH): mouse, raw264.7, 20 h
[20] = molecular target: NAD(P)H dehydrogenase [quinone] 1 (Mus musculus) (UniProt Q64669); experiment: Induction of quinone reductase-1 activity in mouse Hepa-1c1c7 cells assessed as induction ratio at 50 uM by MTT assay relative to DMSO-treated control; format: cell-based; method in brief: as §4
[21] = test system: Liver microsomes; experiment: Drug metabolism in human liver microsomes assessed as monooxygenated metabolite by UHPLC-MS/MS analysis; format: ADME, Microsome; method in brief: as §3

Cc1ccc(S(=O)(=O)N[C@@H](Cc2ccccc2)C(=O)CCl)cc1 [TPCK]
pIC50 [1]: 5.42

O=c1c(O)c(-c2ccc(O)c(O)c2)oc2cc(O)cc(O)c12
Activity [2]: 3.1 µM

Oc1ccc(O)c(-c2cn3ccsc3n2)c1
inhibition [3]: 97.7%
inhibition [4]: Dose-dependent effect
pIC50 [5]: 5.19
Ratio [6]: 0.3
pIC50 [7]: 4.33
Ratio [8]: 0.9
Activity [9]: 0.71 µM
inhibition [10]: 91%
viability at 50 µM [11]: 43.6%
Activity [12]: 1.032 µM
Drug metabolism [13]: Active
Activity [2]: 1.29 µM
CD [14]: 12.1 µM
viability at 0.25 h, 50 µM [15]: 48.2%
pIC50 [16]: 5.59
inhibition at 50 µM [17]: 98.6%
half-life at 1 µM [18]: 5.9 min
pIC50 ([19]; Mus musculus, RAW264.7, 20 h): 4.94
inhibition (INH) [19]: Dose-dependent effect
pIC50 [1]: 5.65
Ratio [20]: 3.8

O=c1c(-c2ccc(O)cc2)coc2c([C@@H]3O[C@H](CO)[C@@H](O)[C@H](O)[C@H]3O)c(O)ccc12 [PUERARIN]
Activity [12]: 0.192 µM

Cc1cn2cc(-c3ccc(O)c(O)c3O)nc2s1
inhibition [3]: 98.8%
inhibition [4]: Dose-dependent effect
pIC50 [5]: 5.17
Ratio [6]: 0.2
pIC50 [7]: 4.67
Ratio [8]: 1.2
Activity [9]: 1.38 µM
inhibition [10]: 97.5%
viability at 50 µM [11]: 34.3%
Activity [12]: 0.14 µM
Activity [2]: 3.06 µM
CD [14]: 24.6 µM
viability at 0.25 h, 50 µM [15]: 52.3%
pIC50 [16]: 5.49
inhibition at 50 µM [17]: 99.6%
half-life at 1 µM [18]: 11.2 min
inhibition (INH) [19]: Dose-dependent effect
pIC50 [1]: 6.28
Ratio [20]: 2.03
Drug metabolism [21]: Active

CC(C)NCC(O)COc1cccc2ccccc12 (stereo unspecified) [PROPRANOLOL]
half-life at 1 µM [18]: 20.8 min

Oc1cc(O)c2c(c1)O[C@@H](c1ccc(O)c(O)c1)[C@H](O)C2 [(-)-CATECHIN]
Activity [12]: 2.2 µM
